Results as given in ChEMBL document CHEMBL3124940, “Design, synthesis and biological evaluation of D-ring opened galantamine analogs as multifunctional anti-Alzheimer agents” (Eur J Med Chem, 2014).
The source made the active and inactive calls. The calls are words filed in the database; no cut-off is given here.

Columns and labels:
Rattus norvegicus [1] = assay: Toxicity in Wistar rat assessed as lipidperoxidation product level in kidney at 6 umol/100 g body weight, ip by fluorometric analysis relative to control; assay type: organism-based; conditions: in vivo
How it was run: (§1)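 Rats dosed i.p.; tissues taken after 24 h. For GSH/GSSG, tissue homogenized in 11 volumes of 0.2 M sodium phosphate (5 mM EDTA, pH 8.0) plus 4 volumes of 25% metaphosphoric acid and centrifuged 12 000 × g, 4 °C, 30 min; supernatant read photometrically (GSH) or fluorometrically (GSSG). Lipid peroxidation products measured as TBARS in 19-volume ice-cold saline homogenates, fluorometrically.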

Rattus norvegicus [2] = assay: Toxicity in Wistar rat assessed as total glutathione level in kidney at 6 umol/100 g body weight, ip by fluorometric analysis relative to control; assay type: organism-based; conditions: in vivo; how it was run: as §1
Rattus norvegicus [3] = assay: Toxicity in Wistar rat assessed as total glutathione level in kidney at 1 umol/100 g body weight, ip by fluorometric analysis relative to control; assay type: organism-based; conditions: in vivo; how it was run: as §1
Rattus norvegicus [4] = assay: Toxicity in Wistar rat assessed as GSSG level in kidney at 1 umol/100 g body weight, ip by fluorometric analysis relative to control; assay type: organism-based; conditions: in vivo; how it was run: as §1
Rattus norvegicus [5] = assay: Toxicity in Wistar rat assessed as GSH level in kidney at 1 umol/100 g body weight, ip by fluorometric analysis relative to control; assay type: organism-based; conditions: in vivo
Rattus norvegicus [6] = assay: Toxicity in Wistar rat assessed as kidney weight at 6 umol/100 g body weight, ip relative to control; assay type: organism-based; conditions: in vivo
Rattus norvegicus [7] = assay: Toxicity in Wistar rat assessed as kidney weight at 1 umol/100 g body weight, ip relative to control; assay type: organism-based; conditions: in vivo
Rattus norvegicus [8] = assay: Toxicity in Wistar rat assessed as lipidperoxidation product level in brain at 1 umol/100 g body weight, ip by fluorometric analysis relative to control; assay type: organism-based; conditions: in vivo; how it was run: as §1
Rattus norvegicus [9] = assay: Toxicity in Wistar rat assessed as total glutathione level in brain at 1 umol/100 g body weight, ip by fluorometric analysis relative to control; assay type: organism-based; conditions: in vivo; how it was run: as §1
Rattus norvegicus [10] = assay: Toxicity in Wistar rat assessed as GSH level in brain at 6 umol/100 g body weight, ip by fluorometric analysis relative to control; assay type: organism-based; conditions: in vivo
Rattus norvegicus [11] = assay: Toxicity in Wistar rat assessed as ethoxyresorufin-O-deethylation activity in liver measured as resorufin level at 1 umol/100 g body weight, ip by fluorometric analysis relative to control; assay type: organism-based; conditions: in vivo
How it was run: (§2)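 Rats dosed i.p.; after 24 h, liver homogenized 1:3 w/v in 0.1 M sodium phosphate pH 7.4 and centrifuged at 9000 × g, 4 °C, 20 min. Supernatant protein determined by the Biuret method. Ethoxyresorufin-O-deethylation measured fluorometrically as resorufin formed.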

Rattus norvegicus [12] = assay: Toxicity in Wistar rat assessed as ethoxycoumarin-O-deethylation activity in liver measured as 7-hydroxycoumarin level at 1 umol/100 g body weight, ip by fluorometric analysis relative to control; assay type: organism-based; conditions: in vivo
Rattus norvegicus [13] = assay: Toxicity in Wistar rat assessed as ethylmorphine-N-demethylation activity in liver measured as formaldehyde level at 6 umol/100 g body weight, ip by photometric analysis relative to control; assay type: organism-based; conditions: in vivo
Rattus norvegicus [14] = assay: Toxicity in Wistar rat assessed as ethylmorphine-N-demethylation activity in liver measured as formaldehyde level at 1 umol/100 g body weight, ip by photometric analysis relative to control; assay type: organism-based; conditions: in vivo
Rattus norvegicus [15] = assay: Toxicity in Wistar rat assessed as protein content in liver at 6 umol/100 g body weight, ip by Biuret method relative to control; assay type: organism-based; conditions: in vivo; how it was run: as §2
Rattus norvegicus [16] = assay: Toxicity in Wistar rat assessed as lipidperoxidation product level in liver at 6 umol/100 g body weight, ip relative to control; assay type: organism-based; conditions: in vivo
Rattus norvegicus [17] = assay: Toxicity in Wistar rat assessed as total glutathione level in liver at 6 umol/100 g body weight, ip by fluorometric analysis relative to control; assay type: organism-based; conditions: in vivo
How it was run: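 Rats were dosed, killed 24 h later, and liver and other tissues were taken. Samples were homogenized in 11 vol 0.2 M sodium phosphate (5 mM EDTA, pH 8.0) plus 4 vol 25% metaphosphoric acid, then spun at 12 000 × g, 4 °C, 30 min. GSH was read photometrically and GSSG fluorometrically in the supernatant, alongside total glutathione.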

Rattus norvegicus [18] = assay: Toxicity in Wistar rat assessed as total glutathione level in liver at 1 umol/100 g body weight, ip by fluorometric analysis relative to control; assay type: organism-based; conditions: in vivo; how it was run: as §1
Rattus norvegicus [19] = assay: Toxicity in Wistar rat assessed as GSSG level in liver at 6 umol/100 g body weight, ip by fluorometric analysis relative to control; assay type: organism-based; conditions: in vivo; how it was run: as §1
Rattus norvegicus [20] = assay: Toxicity in Wistar rat assessed as GSSG level in liver at 1 umol/100 g body weight, ip by fluorometric analysis relative to control; assay type: organism-based; conditions: in vivo; how it was run: as §1
Rattus norvegicus [21] = assay: Toxicity in Wistar rat assessed as GSH level in liver at 1 umol/100 g body weight, ip by fluorometric analysis relative to control; assay type: organism-based; conditions: in vivo
Rattus norvegicus [22] = assay: Toxicity in Wistar rat assessed as liver weight at 6 umol/100 g body weight, ip relative to control; assay type: organism-based; conditions: in vivo
Rattus norvegicus [23] = assay: Toxicity in Wistar rat assessed as liver weight at 1 umol/100 g body weight, ip relative to control; assay type: organism-based; conditions: in vivo
Rattus norvegicus [24] = assay: Toxicity in Wistar rat assessed as body weight at 6 umol/100 g body weight, ip relative to control; assay type: organism-based; conditions: in vivo
[25] = target: Amyloid-beta precursor protein (Homo sapiens) (UniProt P05067); assay: Inhibition of amyloid beta (1 to 42) aggregation (unknown origin) at 50 uM after 1 hr by thioflavin T fluorescence assay relative to control
Chain of Amyloid-beta precursor protein (Homo sapiens) (P05067 whole entry): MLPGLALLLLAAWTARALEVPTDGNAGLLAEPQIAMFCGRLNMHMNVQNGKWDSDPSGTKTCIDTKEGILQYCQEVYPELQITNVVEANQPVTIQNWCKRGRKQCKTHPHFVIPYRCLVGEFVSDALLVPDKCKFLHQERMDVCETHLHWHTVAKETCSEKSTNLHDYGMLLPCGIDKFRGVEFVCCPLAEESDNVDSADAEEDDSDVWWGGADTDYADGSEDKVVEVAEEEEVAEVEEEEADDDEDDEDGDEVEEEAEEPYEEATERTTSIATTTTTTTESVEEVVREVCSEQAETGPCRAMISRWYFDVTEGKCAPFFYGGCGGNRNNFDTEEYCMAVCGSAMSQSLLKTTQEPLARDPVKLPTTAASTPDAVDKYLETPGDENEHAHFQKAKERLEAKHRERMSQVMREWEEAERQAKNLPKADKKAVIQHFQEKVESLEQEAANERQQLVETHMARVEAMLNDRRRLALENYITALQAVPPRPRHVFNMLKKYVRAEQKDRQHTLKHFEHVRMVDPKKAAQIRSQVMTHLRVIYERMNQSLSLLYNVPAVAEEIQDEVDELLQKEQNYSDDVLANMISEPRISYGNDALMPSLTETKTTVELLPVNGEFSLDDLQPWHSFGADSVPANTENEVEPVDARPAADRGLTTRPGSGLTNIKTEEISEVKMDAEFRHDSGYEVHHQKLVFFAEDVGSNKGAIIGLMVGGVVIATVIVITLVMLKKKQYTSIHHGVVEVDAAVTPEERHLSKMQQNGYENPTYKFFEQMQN
How it was run: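 Aβ42 stock (200 µM in DMSO) centrifuged 12,000 rpm for 10 min; supernatant used. Compound (2 µL of 0.2–4.0 mM DMSO stock) and 2 µL Aβ42 stock added to 76 µL PBS pH 7.4, incubated 1 h at room temperature. 80 µL of 5 µM ThT in 50 mM glycine-NaOH pH 8.5 then added; fluorescence read at excitation 430 nm, emission 488 nm.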

[26] = target: Amyloid-beta precursor protein (Homo sapiens) (UniProt P05067); assay: Inhibition of amyloid beta (1 to 42) aggregation (unknown origin) at 50 uM after 6 days by atomic force microscopic analysis
How it was run: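 Compound (2.5 µL of 1.0 mM) and 2.5 µL of 200 µM Aβ42 added to 45 µL PBS (20% TFE, pH 7.4); the control lacks compound. Incubated 37 °C for 6 days, then 3 µL deposited on freshly cleaved mica for 5 min, blown dry and imaged by atomic force microscopy.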

Rattus norvegicus [27] = assay: Toxicity in Wistar rat assessed as change in movement at 1 umol/100 g body weight, ip; assay type: organism-based; conditions: in vivo

## COc1ccc2c(c1)oc1cccc(CN(C(=O)CCO[N+](=O)[O-])C(C)C)c12
Rattus norvegicus [1]
  Activity: 96.2 nmol/g
Rattus norvegicus [2]
  Activity: 1800 µg/g
Rattus norvegicus [3]
  Activity: 1783 µg/g
Rattus norvegicus [4]
  Activity: 161 µg/g
Rattus norvegicus [5]
  Activity: 1462 µg/g
Rattus norvegicus [6]
  Activity: 0.84 g
Rattus norvegicus [7]
  Activity: 0.93 g
Rattus norvegicus [8]
  Activity: 160 nmol/g
Rattus norvegicus [9]
  Activity: 814 µg/g
Rattus norvegicus [10]
  Activity: 672 µg/g
Rattus norvegicus [11]
  Activity: 114 pmol/mg/min
Rattus norvegicus [12]
  Activity: 187 pmol/mg/min
Rattus norvegicus [13]
  Activity: 0.52 nmol/mg/min
Rattus norvegicus [14]
  Activity: 0.48 nmol/mg/min
Rattus norvegicus [15]
  Activity: 64.7 mg/mL
Rattus norvegicus [16]
  Activity: 63.9 nmol/g
Rattus norvegicus [17]
  Activity: 3320 µg/g
Rattus norvegicus [18]
  Activity: 3365 µg/g
Rattus norvegicus [19]
  Activity: 418 µg/g
Rattus norvegicus [20]
  Activity: 411 µg/g
Rattus norvegicus [21]
  Activity: 2542 µg/g
Rattus norvegicus [22]
  Activity: 8 g
Rattus norvegicus [23]
  Activity: 7.6 g
Rattus norvegicus [24]
  Activity: 259 g
[25]
  inhibition: 19%
[26]
  inhibition: Active
Rattus norvegicus [27]
  Activity: Non-toxic
